HNF4A DNA FP: change in binding of human HNF4 alpha to DNA | HNF4a-FITC DNA binding, fluorescence polarization, 1 h | activity change, % at 10 µM | hit rate 0.3% among 360,000; in the data active = activity change above about 30%, passing the limit was not always enough
CSN deneddyl inh: CSN deneddylation inhibition; hit rate 0.38% among 360,000; AID 651999; Q92905; Purified CSN, SCF-Nedd8-OG deneddylation, fluorescence polarization; inhibition, % at 12.5 µM;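 active = pattern-corrected inhibition above about 35%, with an unprinted fluorescence ratio check between 0.5 and 1.5, limit read from the data, passing the limit was not always enough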;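 also: 0% = enzyme with substrate and 100% = substrate without enzyme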
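Material: purified human Csn5 enzyme expressed in HEK293T cells / Medium: Tris buffer pH 7.5, NaCl, DTT, Tween-20, trehalose, ovalbumin / Compound dosing: 12.5 µM single point / Schedule: 90 min incubation of compound, enzyme and substrate at room temperature / Signal: fluorescence polarization of the substrate / Control set: no-enzyme wells high, enzyme-with-substrate wells low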
TPT1 inhibitor: inhibitors of Candida albicans tRNA 2'-phosphotransferase TPT1 | AID 1962 | recombinant caTPT1, FP RNA substrate dephosphorylation | inhibition, % at 5 µM | hit rate 0.81% among 300,000;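 active = inhibition above the mean of all tested compounds plus 3 SD, set per screening campaign, cut at about 24% in these data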;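 also: plate controls were DMSO alone for no effect and ferristatin control at 100 nM for full effect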
Rpn11 inh: blocks the human proteasome subunit Rpn11. inhibition, % at 20 µM. human 26S proteasome, Ub4-pepOG fluorescence polarization; 20S core pre-blocked with epoxomicin. hit rate 0.59% among 360,000;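 active = inhibition at 20 µM, scaled to each plate's controls, above about 33%, limit read from the data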
Rin1 Abl inh: inhibitors of human Rin1-Abl protein interaction. P00519+Q13671. TR-FRET Rin1/Abl binding, biochemical. inhibition, % at 7.35 µM. hit rate 0.4% among 360,000. AID 588664; in the data active = inhibition above about 5%, passing the limit was not always enough
Neddylation inh: inhibitors of human cullin neddylation; hit rate 0.58% among 360,000; inhibition, % at 25 µM; TR-FRET cullin neddylation, biochemical; P61081+Q13564; in the data active = inhibition above about 36%
Rpn11 inh conf: Rpn11 inhibition confirmation, single concentration. shares compounds with Rpn11 inh. purified human 26S proteasome, Ub4-pepOG fluorescence polarization; proteasome pretreated with epoxomicin. inhibition, % at 20 µM. hit rate 29% among 1,900. AID 602318
MMP-2 counter: counter-screen for RPN11 inhibitors: inhibition of human MMP-2; shares compounds with Rpn11 inh; recombinant MMP-2, FRET peptide cleavage fluorescence; inhibition, % at 20 µM; hit rate 4% among 1,900; AID 602330;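 also: human MMP-2 activated beforehand with APMA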
Thrombin FP: counter-screen for RPN11 inhibitors: inhibition of bovine thrombin; bovine thrombin cleavage of Ub4-pepOG, fluorescence polarization; inhibition, % at 20 µM; hit rate 13% among 1,900; shares compounds with Rpn11 inh;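 active = mean inhibition at least 40% at 20 µM, or signal 3 deviations below plate average, so some actives read negative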;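 also: plate controls were thrombin with DMSO for no effect and buffer wells lacking thrombin for full effect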
Target sequence (P00735 whole entry, looked up): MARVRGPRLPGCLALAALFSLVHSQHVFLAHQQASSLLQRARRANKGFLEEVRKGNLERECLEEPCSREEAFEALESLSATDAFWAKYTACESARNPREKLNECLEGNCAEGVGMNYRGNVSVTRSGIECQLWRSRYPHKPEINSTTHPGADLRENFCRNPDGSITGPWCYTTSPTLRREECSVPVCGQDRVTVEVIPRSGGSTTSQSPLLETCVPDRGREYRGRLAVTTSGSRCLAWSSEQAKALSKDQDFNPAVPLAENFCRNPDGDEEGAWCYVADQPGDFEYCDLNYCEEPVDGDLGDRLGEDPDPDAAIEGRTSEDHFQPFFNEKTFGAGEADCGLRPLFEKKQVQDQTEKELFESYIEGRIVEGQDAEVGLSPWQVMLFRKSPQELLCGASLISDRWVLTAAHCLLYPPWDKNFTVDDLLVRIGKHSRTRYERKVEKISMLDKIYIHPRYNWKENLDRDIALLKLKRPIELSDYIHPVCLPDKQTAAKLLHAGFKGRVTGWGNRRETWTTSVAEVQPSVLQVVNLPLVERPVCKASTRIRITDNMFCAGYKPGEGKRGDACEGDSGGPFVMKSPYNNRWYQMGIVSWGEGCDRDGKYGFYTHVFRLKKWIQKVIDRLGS
* = called active by the depositor. Only some compounds are listed: those with a hit (about 2.4% of all), similar ones and a draw of the others. Rule as the data show it, unless noted: active = inhibition above about 40%; inactive = the rest.

What do the screens show for `C/C(=N\NS(=O)(=O)c1ccc([N+](=O)[O-])cc1)c1ccc2c(c1)OCO2`?
HNF4A DNA FP: 4; CSN deneddyl inh: -2; Rpn11 inh: -10; Rin1 Abl inh: -1; Neddylation inh: -28

What do the screens show for `COC(=O)c1cc(Cl)nc2ccccc12`?
HNF4A DNA FP: -5; CSN deneddyl inh: 3; TPT1 inhibitor: 3; Rpn11 inh: 6; Rin1 Abl inh: -2; Neddylation inh: 1

Results for Cn1c(N)c(C(=O)COC(=O)c2cc(C3CC3)nc3ccccc23)c(=O)n(Cc2ccccc2)c1=O ?
HNF4A DNA FP: 20; CSN deneddyl inh: 2; TPT1 inhibitor: 16; Rpn11 inh: 41*; Rin1 Abl inh: 3; Neddylation inh: -36; Rpn11 inh conf: 29; MMP-2 counter: -15; Thrombin FP: 6

What do the screens show for `CCOC(=O)C1C(=O)C=C(c2ccc(C)cc2)CC1c1ccccc1` (stereo not drawn)?
HNF4A DNA FP: -3; CSN deneddyl inh: -4; TPT1 inhibitor: 0; Rpn11 inh: -6; Rin1 Abl inh: 1; Neddylation inh: -13

Results for COc1ccc(S(=O)(=O)N2CCCC(C(=O)NCc3ccncc3)C2)cc1 (stereo not drawn) ?
HNF4A DNA FP: 20; CSN deneddyl inh: 5; TPT1 inhibitor: -2; Rpn11 inh: active; Rin1 Abl inh: -1; Neddylation inh: 5; Rpn11 inh conf: -12; MMP-2 counter: 10; Thrombin FP: -19

How did O=C(CCCN1C(=O)/C(=C\c2cccs2)SC1=S)NNC(=O)c1cccnc1 do in these assays?
HNF4A DNA FP: 12; CSN deneddyl inh: -5; TPT1 inhibitor: 3; Rpn11 inh: 166*; Rin1 Abl inh: -2; Neddylation inh: -26; Rpn11 inh conf: 3; MMP-2 counter: 13; Thrombin FP: -2

Results for COc1ccccc1Cc1c(-c2cccc(Br)c2)nc2c(C)cc(Br)cn12 ?
HNF4A DNA FP: 12; CSN deneddyl inh: 4; Rpn11 inh: 42*; Rin1 Abl inh: -3; Neddylation inh: -25; Rpn11 inh conf: 15; MMP-2 counter: -7; Thrombin FP: 20

Results for Cc1ccc(/C=C2\SC(=S)N(C3CCS(=O)(=O)C3)C2=O)o1 (stereo not drawn) ?
HNF4A DNA FP: 17; CSN deneddyl inh: 31; TPT1 inhibitor: 5; Rpn11 inh: 51*; Rin1 Abl inh: 0; Neddylation inh: -5; Rpn11 inh conf: 10; MMP-2 counter: 23; Thrombin FP: 3

What do the screens show for `CN1CCN(C(=O)c2ccc(Cc3cn(C)c4ccccc34)nc2)CC1`?
HNF4A DNA FP: 0; CSN deneddyl inh: 0; Rpn11 inh: 6; Rin1 Abl inh: 0; Neddylation inh: 2

Results for Cc1ccc(NC(=O)/C(=C\c2ccc([N+](=O)[O-])cc2)NC(=O)c2ccccc2)cc1 ?
HNF4A DNA FP: -1; CSN deneddyl inh: 1; TPT1 inhibitor: 0; Rpn11 inh: -12; Rin1 Abl inh: 2; Neddylation inh: -10

What do the screens show for `CCCC(=O)N=C1SC2CS(=O)(=O)CC2N1c1ccc(-c2nc3ccc(C)cc3s2)cc1` (stereo not drawn)?
HNF4A DNA FP: 8; CSN deneddyl inh: 0; TPT1 inhibitor: 5; Rpn11 inh: 46*; Rin1 Abl inh: 4; Neddylation inh: -26; Rpn11 inh conf: 2; MMP-2 counter: -25; Thrombin FP: -5

How did Cc1ccsc1/C=C1\Oc2cc(O)ccc2C1=O do in these assays?
HNF4A DNA FP: -48; CSN deneddyl inh: -41; Rpn11 inh: -34; Rin1 Abl inh: -6; Neddylation inh: 14

Results for COc1ccc(/C=C2\CCCC3C2=NN(C(=O)CSc2ncn[nH]2)C3c2ccc(OC)cc2)cc1 (stereo not drawn) ?
HNF4A DNA FP: -1; CSN deneddyl inh: -1; TPT1 inhibitor: 6; Rpn11 inh: 41*; Rin1 Abl inh: -3; Neddylation inh: 44*; Rpn11 inh conf: -16; MMP-2 counter: -28; Thrombin FP: -14

Results for CCOc1cc(C(=O)N(C)CC(=O)Nc2cccc3ccccc23)ccc1OC ?
HNF4A DNA FP: 3; CSN deneddyl inh: -6; Rpn11 inh: 5; Rin1 Abl inh: 3; Neddylation inh: -2

How did CCCCNC(=O)c1nc(-c2cc3ccccc3[nH]2)oc1-c1ccccc1 do in these assays?
HNF4A DNA FP: 6; CSN deneddyl inh: 1

How did Cc1ccsc1C1C(C(=O)O)c2ccccc2C(=O)N1C (stereo not drawn) do in these assays?
HNF4A DNA FP: 7; CSN deneddyl inh: -2; TPT1 inhibitor: -6; Rpn11 inh: 146*; Rin1 Abl inh: 1; Neddylation inh: -4; Rpn11 inh conf: -10; MMP-2 counter: -43; Thrombin FP: -14

How did COc1ccc(-c2nn(CCC(=O)O)cc2/C=C2\SC(N)=NC2=O)cc1 do in these assays?
HNF4A DNA FP: 8; CSN deneddyl inh: -5; TPT1 inhibitor: 11; Rpn11 inh: 47*; Rin1 Abl inh: -4; Neddylation inh: -13; Rpn11 inh conf: 38; MMP-2 counter: -5; Thrombin FP: 31

Results for COc1ccc2cc([C@H](C)C(=O)N(C)Cc3ccccc3N3CCCC3)ccc2c1 ?
HNF4A DNA FP: 10; CSN deneddyl inh: 3; TPT1 inhibitor: 7; Rpn11 inh: 23; Rin1 Abl inh: 7; Neddylation inh: 7

How did N=c1c2c(n(Cc3ccc(F)cc3)c3c1CCC3)CCCC2 do in these assays?
HNF4A DNA FP: -3; CSN deneddyl inh: 6; TPT1 inhibitor: 0; Rpn11 inh: 0; Rin1 Abl inh: 3; Neddylation inh: -5

Results for CC(C)COc1ccc(-c2nn(-c3ccccc3)cc2/C=C2/SC(=S)N(CC(=O)O)C2=O)cc1 ?
HNF4A DNA FP: -30; CSN deneddyl inh: 13; TPT1 inhibitor: 2; Rpn11 inh: 49*; Rin1 Abl inh: 0; Neddylation inh: 4; Rpn11 inh conf: 41*; MMP-2 counter: -23; Thrombin FP: 49*

Results for Cc1ccc(OCc2ccc(C(=O)Nc3ccc(C(N)=O)cc3)o2)c([N+](=O)[O-])c1 ?
HNF4A DNA FP: 10; CSN deneddyl inh: 22; TPT1 inhibitor: 0; Rpn11 inh: 134*; Rin1 Abl inh: 0; Neddylation inh: -16; Rpn11 inh conf: 13; MMP-2 counter: -36; Thrombin FP: 7

How did CC(C)CCOc1ccc(/C=N/N2C(=O)CSC2=S)cc1 do in these assays?
HNF4A DNA FP: 0; CSN deneddyl inh: 4; TPT1 inhibitor: 3; Rpn11 inh: 39*; Rin1 Abl inh: -2; Neddylation inh: 3; Rpn11 inh conf: -11; MMP-2 counter: 32; Thrombin FP: -9

Screening results from PubChem.
